We go through one compound from ChEMBL document CHEMBL4354866, “TREK Channel Family Activator with a Well-Defined Structure-Activation Relationship for Pain and Neurogenic Inflammation” (J Med Chem, 2020).

Calls of active or inactive are those of the source.

The target of test [1] is T1, Potassium channel subfamily K member 2 (Rattus norvegicus) (UniProt Q920B6).
T1 sequence (whole entry): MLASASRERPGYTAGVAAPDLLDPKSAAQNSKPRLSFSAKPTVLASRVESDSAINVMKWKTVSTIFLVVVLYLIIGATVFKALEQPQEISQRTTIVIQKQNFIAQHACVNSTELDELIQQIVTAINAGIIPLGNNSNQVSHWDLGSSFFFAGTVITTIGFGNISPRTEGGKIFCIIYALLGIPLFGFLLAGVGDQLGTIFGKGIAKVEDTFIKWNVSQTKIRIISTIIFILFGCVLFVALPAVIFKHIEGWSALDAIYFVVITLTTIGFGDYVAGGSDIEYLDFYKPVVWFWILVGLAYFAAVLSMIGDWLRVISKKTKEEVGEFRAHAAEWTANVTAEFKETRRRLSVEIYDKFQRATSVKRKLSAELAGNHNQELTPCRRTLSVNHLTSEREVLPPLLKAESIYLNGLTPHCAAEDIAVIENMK
As to the kind of experiment: Activation of TREK in depolarized Sprague-Dawley rat DRG neurons assessed as resting membrane potential at 10 uM by whole cell […] electrophysiological analysis. An outline of the steps:
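Dissociated rat DRG neurons in current clamp, held at 0 pA. Resting membrane potential recorded before and during 10 μM compound; n = 18 cells from 4 rats; paired t test.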

Test [2] addresses T2, Potassium channel subfamily K member 2 (Homo sapiens) (UniProt O95069).
T2 sequence (whole entry): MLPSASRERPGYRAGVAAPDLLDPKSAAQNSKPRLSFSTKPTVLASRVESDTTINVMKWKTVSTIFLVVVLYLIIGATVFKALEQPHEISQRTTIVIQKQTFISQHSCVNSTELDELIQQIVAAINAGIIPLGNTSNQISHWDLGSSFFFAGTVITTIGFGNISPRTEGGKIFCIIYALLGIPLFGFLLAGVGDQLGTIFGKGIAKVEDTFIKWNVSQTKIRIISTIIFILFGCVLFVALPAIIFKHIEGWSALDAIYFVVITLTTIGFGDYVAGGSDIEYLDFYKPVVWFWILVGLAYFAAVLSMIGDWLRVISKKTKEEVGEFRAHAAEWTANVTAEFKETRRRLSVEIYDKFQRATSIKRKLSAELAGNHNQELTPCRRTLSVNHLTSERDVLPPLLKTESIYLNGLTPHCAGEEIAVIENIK
Description: Activation of recombinant human TREK1 expressed in HEK293T cells assessed as change in probability of open channel by inside-out patch electrophysiological analysis. It counts as cell-based. A digest of the protocol:
(§1)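 Inside-out patches from HEK-293T cells expressing human TREK-1 (pEGFP-N1), 10 μM compound. Conductance taken as first open-state amplitude over voltage at -60 or +60 mV.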

The subject of test [3] is Mus musculus. Description: Analgesic activity in cerulein-induced mouse model of acute pancreatitis assessed as reduction in pancreatic necrosis at 10 mg/kg, ip administered at 2 hrs interval for 10 hrs starting from post-first cerulein challenge and measured 12 hrs post-first cerulein challenge by H and E staining based histopathological analysis. It counts as functional, organism-based. An outline of the steps: (§2)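 Cerulein pancreatitis: 7 hourly i.p. injections of 50 µg/kg; 10 mg/kg compound i.p. at 2, 4, 6, 8 and 10 h. Mice killed at 12 h and pancreas harvested for MPO activity and H&E histology. Ten random fields per slide scored blind by two observers for edema, inflammatory infiltration and acinar necrosis; n = 6.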

For test [4], the system named is Mus musculus. Description: Analgesic activity in cerulein-induced mouse model of acute pancreatitis assessed as reduction in mechanical allodynia at 10 mg/kg, ip administered at 2 hrs interval for 10 hrs starting from post-first cerulein challenge and measured 0.5 hrs post-last cerulein challenge by von frey test. The class given is functional, organism-based. An outline of the steps: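 Acute pancreatitis induced by 7 hourly i.p. injections of cerulein (50 µg/kg in ice-cold PBS); controls received PBS. Compound 10 mg/kg i.p. or vehicle at 2, 4, 6, 8 and 10 h. Von Frey testing (ascending filaments) started 0.5 h after the last cerulein injection.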

The target of test [5] is T3, Potassium channel subfamily K member 18 (Homo sapiens) (UniProt Q7Z418).
T3 sequence (whole entry): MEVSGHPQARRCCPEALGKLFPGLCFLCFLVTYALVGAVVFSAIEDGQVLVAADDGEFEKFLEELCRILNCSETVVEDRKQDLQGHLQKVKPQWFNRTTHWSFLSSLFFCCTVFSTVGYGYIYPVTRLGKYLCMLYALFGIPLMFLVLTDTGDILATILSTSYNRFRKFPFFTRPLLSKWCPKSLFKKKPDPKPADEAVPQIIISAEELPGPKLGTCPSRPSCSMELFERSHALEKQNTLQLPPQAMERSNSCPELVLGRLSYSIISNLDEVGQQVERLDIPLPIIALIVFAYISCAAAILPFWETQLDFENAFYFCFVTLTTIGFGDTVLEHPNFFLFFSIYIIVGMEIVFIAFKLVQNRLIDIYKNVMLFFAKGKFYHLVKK
Description: Activation of recombinant human TRESK expressed in HEK293T cells assessed as increase in K+ current amplitude at 10 uM by whole cell voltage clamp electrophysiological analysis. It counts as cell-based. A digest of the protocol: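 HEK-293T cells transiently transfected with the human K2P channel. Whole-cell clamp at -60 mV, 500-ms ramp -120 to +60 mV. Pipette 140 KCl (pH 7.4), external 145 NaCl/4 KCl (pH 7.3). Compound 10 μM, diluted from 10 mM DMSO stock into external solution.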

For test [6], the target named is Potassium channel subfamily K member 2 (Homo sapiens, UniProt O95069, G275C). Description: Activation of recombinant human TREK1 G275C mutant expressed in HEK293T cells assessed as increase in K+ current amplitude in presence of MTSET by whole cell voltage clamp electrophysiological analysis. It counts as cell-based. A digest of the protocol:
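Human TREK-1 G275C expressed in HEK-293T, whole-cell ramp recordings. Tested with or without MTSET, 1 mM final, diluted from 0.5 M DMSO stock within 120 s of application. Concentration–response curves for EC50, n = 5–19; 10 μM single-point comparison by one-way ANOVA with Tukey test.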

Test [7] concerns Mus musculus. Description: Analgesic activity in mouse model of spared nerve injury assessed as reduction in cold hyperalgesia at 5 mg/kg, ip measured at 7 days interval for up to 21 days post spared nerve injury by cold plantar test. It counts as functional, organism-based. An outline of the steps:
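SNI mice acclimated 3 days on a 6 mm glass plate; compound 5 mg/kg i.p. A dry-ice-packed syringe was applied to the centre of the left hindpaw. Withdrawal latency timed by stopwatch, cut-off 30 s; n = 8–10.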

The target of test [8] is T2, Potassium channel subfamily K member 2 (Homo sapiens). As to the kind of experiment: Activation of recombinant human TREK1 expressed in HEK293T cells assessed as change in single channel conductance by inside-out patch electrophysiological analysis. It counts as cell-based. An outline of the steps:
as §1

The test system of test [9] is Mus musculus. Description: Analgesic activity in cerulein-induced mouse model of acute pancreatitis assessed as reduction in pancreatic inflammatory infiltration at 10 mg/kg, ip administered at 2 hrs interval for 10 hrs starting from post-first cerulein challenge and measured 12 hrs post-first cerulein challenge by H and E staining based histopathological analysis. It counts as functional, organism-based. A digest of the protocol:
as §2

Chain of Potassium channel subfamily K member 2 (O95069 whole entry G275C): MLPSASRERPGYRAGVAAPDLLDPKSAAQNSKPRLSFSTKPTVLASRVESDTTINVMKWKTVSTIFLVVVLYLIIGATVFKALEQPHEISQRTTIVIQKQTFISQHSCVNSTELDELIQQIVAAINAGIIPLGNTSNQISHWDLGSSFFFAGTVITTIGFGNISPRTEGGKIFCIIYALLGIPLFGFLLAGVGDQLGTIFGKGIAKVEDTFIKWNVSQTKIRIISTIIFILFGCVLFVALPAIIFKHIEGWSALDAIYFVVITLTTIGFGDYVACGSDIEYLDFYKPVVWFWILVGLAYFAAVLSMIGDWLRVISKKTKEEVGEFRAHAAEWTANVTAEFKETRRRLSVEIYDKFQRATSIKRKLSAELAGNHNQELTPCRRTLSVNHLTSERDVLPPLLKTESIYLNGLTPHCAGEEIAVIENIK

The EC50 is the concentration giving half of the maximal effect. In the case of `Cc1ccc2nc(-c3ccc(NC(=O)[C@@H]4CC[C@H](C(=O)O)C4)cc3)sc2c1`, the Activity in test [1] was determined as 1.12 mV. Moreover, the result in test [2] and in test [8] was inactive. Moreover, the result (in the test on Mus musculus [3]; with Mus musculus [4]; in test [5]; in the test with Mus musculus [7]; in the test on Mus musculus [9]) was Active. For the same compound, in [6], the EC50 came to 18.4 µM.
